ChEMBL document CHEMBL2346559, “Optimization of benzoxazole-based inhibitors of Cryptosporidium parvum inosine 5'-monophosphate dehydrogenase” (J Med Chem, 2013)

Assays:
Liver [1] = experiment: Half life in mouse liver microsomes by LC/MS/MS analysis in presence of NADPH; format: ADME, Microsome
Procedure, shortened: (§1)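 Incubation with mouse liver microsomes at 37 °C, with and without NADPH. Percent of compound remaining measured at several time points; half-life from a fit to first-order decay.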

Toxoplasma gondii [2] = experiment: Antiparasitic activity against transgenic Toxoplasma gondii expressing Cryptosporidium parvum IMPDH; format: functional, organism-based
Procedure, shortened: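 Engineered T. gondii strain that depends on CpIMPDH for guanine nucleotide synthesis, run alongside the wild-type RH strain, whose native eukaryotic IMPDH also gauges host-cell cytotoxicity. Antiparasitic EC50 is the average of three independent determinations unless otherwise stated, with some values from two determinations.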

[3] = target: T1, Inosine-5'-monophosphate dehydrogenase (Cryptosporidium parvum, UniProt Q8T6T2); experiment: Inhibition of Cryptosporidium parvum N-terminal His6-tagged IMPDH-mediated NADH production expressed in Escherichia coli BL21(DE3) preincubated for 5 mins prior to substrate addition by fluorescence assay in presence of BSA
T1 sequence (Q8T6T2 whole entry): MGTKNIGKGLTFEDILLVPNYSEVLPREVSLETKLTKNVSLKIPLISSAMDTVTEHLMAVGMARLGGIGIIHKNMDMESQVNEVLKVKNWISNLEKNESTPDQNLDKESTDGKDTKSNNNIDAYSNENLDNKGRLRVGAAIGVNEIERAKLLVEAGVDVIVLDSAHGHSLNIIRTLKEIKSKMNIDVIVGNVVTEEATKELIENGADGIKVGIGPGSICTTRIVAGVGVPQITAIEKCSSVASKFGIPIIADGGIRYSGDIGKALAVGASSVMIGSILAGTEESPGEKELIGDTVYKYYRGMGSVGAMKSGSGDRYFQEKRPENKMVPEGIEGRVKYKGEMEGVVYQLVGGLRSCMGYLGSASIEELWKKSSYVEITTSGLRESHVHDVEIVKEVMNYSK
Procedure, shortened: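 Same CpIMPDH fluorescence assay (10 nM enzyme, 300 μM NAD, 150 μM IMP, pH 8.0 Tris buffer, 25 °C, 5 min inhibitor preincubation), run with 0.05% fatty-acid-free BSA added to gauge nonspecific protein binding. Quadruplicate points; IC50 averaged over three determinations.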

Toxoplasma gondii [4] = experiment: Antiparasitic activity against wild-type Toxoplasma gondii expressing eukaryotic IMPDH; format: functional, organism-based
Toxoplasma gondii [5] = experiment: Selectivity ratio of EC50 for wild-type Toxoplasma gondii to EC50 for Toxoplasma gondii expressing Cryptosporidium parvum IMPDH; format: functional
[6] = target: Inosine-5'-monophosphate dehydrogenase 2 (Homo sapiens, UniProt P12268); experiment: Inhibition of human IMPDH2
[7] = Cytotoxicity against CHO cells after 3 days by Alamar blue assay; format: cell-based, Cricetulus griseus; details: chinese hamster, read-out: LD50
Procedure, shortened: (§2)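 Tested in parallel against HeLa, HEK293, COS and CHO cells. Viability was read as metabolic activity by alamarBlue and expressed as LD50.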

[8] = Cytotoxicity against African green monkey COS cells after 3 days by Alamar blue assay; format: cell-based; details: chlorocebus aethiops, read-out: LD50; procedure, shortened: as §2
[9] = target: T1, Inosine-5'-monophosphate dehydrogenase; experiment: Inhibition of Cryptosporidium parvum N-terminal His6-tagged IMPDH-mediated NADH production expressed in Escherichia coli BL21(DE3) preincubated for 5 mins prior to substrate addition by fluorescence assay
[10] = Cytotoxicity against human HEK293 cells after 3 days by Alamar blue assay; format: cell-based; details: read-out: LD50; procedure, shortened: as §2
[11] = Cytotoxicity against human HeLa cells after 3 days by Alamar blue assay; format: cell-based; details: read-out: LD50; procedure, shortened: as §2
Liver [12] = experiment: Half life in mouse liver microsomes by LC/MS/MS analysis; format: ADME, Microsome; procedure, shortened: as §1
[13] = target: T2, Inosine-5'-monophosphate dehydrogenase (Cryptosporidium parvum) (UniProt Q8T6T2)
T2 sequence (whole entry): T1 sequence (Q8T6T2 whole entry)

[14] = target: T2, Inosine-5'-monophosphate dehydrogenase (Cryptosporidium parvum); remark: listed apart in the source

Row | SMILES | EC50 (Toxoplasma gondii [2]) [nM] | IC50 [3] [nM] | EC50 (Toxoplasma gondii [4]) [nM] | Ratio EC50 (Toxoplasma gondii [5]) | IC50 [6] [nM] | IC50 [9] [nM] | also measured
1 | C[C@H](Oc1cccc2ccccc12)C(=O)Nc1ccc2oc(-c3ccncc3)nc2c1 | 400 | 8 | 2200 | 5 | > 5000 | – | t1/2 (Liver [1]): 30 min
2 | C[C@H](Oc1cccc([N+](=O)[O-])c1Cl)C(=O)Nc1ccc2oc(-c3ccncc3)nc2c1 | 190 | 6 | – | – | > 5000 | 2.3 | CC50 at 72 h [7]: > 50000 nM; CC50 at 72 h [8]: > 50000 nM; CC50 at 72 h [10]: > 50000 nM; CC50 at 72 h [11]: > 50000 nM
3 | CC(Oc1ccc(Cl)c2ccccc12)C(=O)Nc1ccc2oc(-c3ccncc3)nc2c1 (stereo not given) | – | 53 | – | – | > 5000 | 27 | –
4 | CC(Oc1cccc2ccccc12)C(=O)Nc1ccc2oc(-c3ncccn3)nc2c1 (stereo not given) | – | – | – | – | > 5000 | > 5000 | –
5 | CC(Oc1ccc(Cl)cc1Cl)C(=O)Nc1ccc2oc(-c3cccnc3)nc2c1 (stereo not given) | – | 600 | – | – | > 5000 | 150 | –
6 | COc1cccc(O[C@@H](C)C(=O)Nc2ccc3oc(-c4ccncc4)nc3c2)c1OC | 700 | 60 | 21000 | 30 | > 5000 | 50 | –
7 | CC(Oc1cccc(Cl)c1Cl)C(=O)Nc1ccc2oc(-c3ccncc3)nc2c1 (stereo not given) | 220 | 11 | 8000 | 40 | > 5000 | 3 | CC50 at 72 h [7]: > 50000 nM; CC50 at 72 h [8]: > 50000 nM; CC50 at 72 h [10]: > 50000 nM; CC50 at 72 h [11]: > 50000 nM
8 | C[C@H](C(=O)Nc1ccc2oc(-c3ccncc3)nc2c1)c1ccccc1 | – | – | – | – | > 5000 | > 5000 | –
9 | CC(Oc1ccccc1)C(=O)Nc1ccc2nc(-c3ccncc3)[nH]c2c1 (stereo not given) | 9000 | – | 9000 | 1 | > 5000 | > 5000 | –
10 | CC(Oc1ccccc1Cl)C(=O)Nc1ccc2oc(-c3ccncc3)nc2c1 (stereo not given) | 900 | 50 | 3000 | 3 | > 5000 | 19 | CC50 at 72 h [7]: > 50000 nM; CC50 at 72 h [8]: > 50000 nM; CC50 at 72 h [10]: 12500 nM; CC50 at 72 h [11]: > 50000 nM
11 | COc1ccc(OC(C)C(=O)Nc2ccc3oc(-c4ccncc4)nc3c2)cc1 (stereo not given) | 500 | 34 | > 25000 | >50 | > 5000 | 28 | CC50 at 72 h [7]: > 50000 nM; CC50 at 72 h [8]: > 50000 nM; CC50 at 72 h [10]: > 50000 nM; CC50 at 72 h [11]: > 50000 nM
12 | C[C@H](Oc1cccc2ccccc12)C(=O)N(C)c1ccc2oc(-c3cncs3)nc2c1 | – | – | – | – | > 5000 | > 5000 | –
13 | CC(Nc1cccc(Cl)c1Cl)C(=O)Nc1ccc2oc(-c3ccncc3)nc2c1 (racemic) | 20 | – | – | – | > 5000 | 2 | –
14 | C[C@H](Oc1cccc(C(F)(F)F)c1Cl)C(=O)Nc1ccc2oc(-c3ccncc3)nc2c1 | 800 | 52 | – | – | > 5000 | 9 | –
15 | O=C(COc1ccc(Cl)cc1Cl)Nc1ccc2oc(-c3ccncc3)nc2c1 | – | – | – | – | > 5000 | > 5000 | –
16 | CC(Oc1c(Cl)cccc1Cl)C(=O)Nc1ccc2oc(-c3ccncc3)nc2c1 (stereo not given) | – | – | – | – | > 5000 | > 5000 | –
17 | C[C@H](Oc1cccc(Cl)c1Cl)C(=O)Nc1ccc2oc(-c3cncs3)nc2c1 | 200 | 2.3 | 3300 | 15 | > 5000 | 1.4 | t1/2 (Liver [1]): 7 min; t1/2 (Liver [12]): 11 min
18 | CC(Cc1ccccc1)C(=O)Nc1ccc2oc(-c3ccncc3)nc2c1 (stereo not given) | – | – | – | – | > 5000 | > 5000 | –
19 | CC(C)C(Oc1cccc2ccccc12)C(=O)Nc1ccc2oc(-c3ccncc3)nc2c1 (stereo not given) | – | 57 | – | – | > 5000 | 24 | –
20 | C[C@H](Oc1cccc(Cl)c1Cl)C(=O)Nc1ccc2nc(-c3ccncc3)oc2c1 | 20 | 4 | 3000 | 150 | > 5000 | 0.6 | t1/2 (Liver [1]): 10 min; CC50 at 72 h [7]: > 50000 nM; CC50 at 72 h [8]: > 50000 nM; t1/2 (Liver [12]): 9 min; CC50 at 72 h [10]: > 50000 nM; CC50 at 72 h [11]: > 50000 nM
21 | CC(C)(Oc1ccc(Cl)cc1)C(=O)Nc1ccc2oc(-c3ccncc3)nc2c1 | – | – | – | – | > 5000 | > 5000 | –

Row | SMILES | EC50 (Toxoplasma gondii [2]) [nM] | IC50 [3] [nM] | EC50 (Toxoplasma gondii [4]) [nM] | Ratio EC50 (Toxoplasma gondii [5]) | IC50 [6] [nM] | IC50 [9] [nM] | also measured
22 | CC(Oc1ccccc1)c1cn(-c2ccc3oc(-c4cncs4)nc3c2)nn1 (stereo not given) | – | – | – | – | > 5000 | > 5000 | –
23 | C[C@H](Oc1cccc2ccccc12)C(=O)Nc1ccc2oc(-c3ccc[nH]3)nc2c1 | 1000 | 50 | 1700 | 1.7 | > 5000 | 26 | –
24 | C[C@@H](C(=O)Nc1ccc2oc(-c3ccncc3)nc2c1)c1cccc(Cl)c1Cl | – | – | – | – | > 5000 | 60 | t1/2 (Liver [1]): 25 min; t1/2 (Liver [12]): 130 min
25 | CC(Oc1ccc(Cl)cc1Cl)C(=O)Nc1ccc2oc(-c3ccccc3)nc2c1 (stereo not given) | – | – | – | – | > 5000 | > 5000 | –
26 | CC(Oc1cccc(Cl)c1)C(=O)Nc1ccc2oc(-c3ccncc3)nc2c1 (stereo not given) | 500 | 32 | 1100 | 2 | > 5000 | 20 | –
27 | CC(Oc1ccc(Cl)cc1)C(=O)Nc1ccc2oc(-c3ccncc3)nc2c1 (stereo not given) | – | 118 | – | – | > 5000 | 105 | –
28 | C[C@H](Nc1cccc2ccccc12)C(=O)Nc1ccc2oc(-c3ccncc3)nc2c1 | – | – | – | – | > 5000 | 14 | t1/2 (Liver [1]): 18 min; t1/2 (Liver [12]): 27 min
29 | CC(Oc1cccc2ccccc12)C(=O)Nc1ccc2oc(-c3ccncc3)nc2c1 (stereo not given) | 200 | 14 | 2400 | 34 | > 5000 | 9 | –
30 | CC(C(=O)Nc1ccc2oc(-c3ccncc3)nc2c1)c1ccccc1 (stereo not given) | 2500 | 130 | 5000 | – | > 5000 | 120 | –
31 | C[C@H](Oc1cccc(Cl)c1Cl)C(=O)Nc1cccc(NC(=O)c2ccncc2)c1 | – | – | – | – | > 5000 | > 5000 | –
32 | C[C@H](Oc1cccc(Cl)c1Cl)C(=O)Nc1cc(Cl)c2oc(-c3ccncc3)nc2c1 | – | 600 | – | – | > 5000 | 240 | Kis [13]: 150 nM; Kis [14]: 210 nM
33 | C[C@H](Oc1cccc(Cl)c1Cl)C(=O)Nc1ccc2oc(-c3nccs3)nc2c1 | 300 | 30 | 2200 | 7 | > 5000 | 17 | –
34 | C[C@H](Oc1cccc(Cl)c1Cl)C(=O)Nc1ccc2nc(-c3cncs3)oc2c1 | – | 60 | – | – | > 5000 | 7 | –
35 | C[C@H](Oc1cccc(Cl)c1Cl)C(=O)Nc1ccc2oc(-c3ccncc3)nc2c1 | 300 | 3.5 | 5000 | 16 | > 5000 | 1.2 | t1/2 (Liver [1]): 9 min; t1/2 (Liver [12]): 12 min
36 | CC(NC(=O)c1ccc2oc(-c3ccncc3)nc2c1)c1ccccc1 (stereo not given) | – | – | – | – | > 5000 | > 5000 | –
37 | CC(Oc1ccccc1)C(=O)Nc1ccc2oc(-c3ccncc3)nc2c1 (stereo not given) | 4000 | 50 | 7000 | 2 | > 5000 | 40 | –
38 | CC(Oc1ccc(Cl)cc1Cl)C(=O)Nc1ccc2oc(-c3ccccn3)nc2c1 (stereo not given) | – | 800 | – | – | > 5000 | 210 | –
39 | CC(Oc1ccc(Cl)c2ccccc12)C(=O)Nc1ccc2oc(-c3cncs3)nc2c1 (stereo not given) | 2000 | 70 | 5000 | 3 | > 5000 | 28 | –
40 | C[C@H](Nc1cccc(Cl)c1Cl)C(=O)Nc1ccc2oc(-c3ccncc3)nc2c1 | – | – | – | – | > 5000 | 0.5 | t1/2 (Liver [1]): 44 min; CC50 at 72 h [7]: > 50000 nM; CC50 at 72 h [8]: > 50000 nM; t1/2 (Liver [12]): 110 min; CC50 at 72 h [10]: > 50000 nM; CC50 at 72 h [11]: > 50000 nM
41 | C[C@@H](Oc1cccc2ccccc12)C(=O)Nc1ccc2oc(-c3ccncc3)nc2c1 | – | 380 | – | – | > 5000 | 400 | –
